In ChEMBL document CHEMBL5724801, “EUbOPEN Chemogenomics Library - Multiplex” (2024):
Where “and” joins values, the source holds several entries; their conditions need not be identical. Equal values may be shown once.

Tested on: U2OS
Test: Multiplex assay against U2OS
Type: toxicity, cell-based
Conditions: human
Summary of the method: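 Compound was added to live cells that had been stained at seeding with Hoechst33342, BioTracker Green Microtubule Cytoskeleton Dye, MitoTracker Red and Annexin V Alexa Fluor 680, and imaging followed on a CQ1 microscope at 37°C and 5% CO2. CellPathfinder machine-learning gating divided cells into Hoechst high-intensity objects or normal cells, normal cells into healthy, pyknosed or fragmented nuclei, and pyknosed cells into mitotic or apoptotic. Tubulin, mitochondrial-mass and membrane-permeability phenotypes are per cents of healthy-nucleus cells.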

[1] = 12 h, 1 µM, compound concentration 1 uM
[2] = 12 h, 10 µM, compound concentration 10 uM
[3] = 24 h, 1 µM, compound concentration 1 uM
[4] = 24 h, 10 µM, compound concentration 10 uM
[5] = 48 h, 1 µM, compound concentration 1 uM
[6] = 48 h, 10 µM, compound concentration 10 uM

O=C1COc2nccc(-c3ccccc3F)c2CN1Cc1cc(C(F)(F)F)cc(C(F)(F)F)c1
Population Apoptotic (%) [1]: 52% and 77%
Population Fragmented Nuclei (%) [1]: 19% and 23%
Population Healthy Nuclei (%) [1]: 72% and 67%
Population Hoechst High Intensity Objects (%) [1]: 4% and 2%
Population Membrane Permeable-Phenotype (%) [1]: 6% and 15%
Population Mitochondria Different-Phenotype (%) [1]: 2% and 9%
Population Mitotic Cells (%) [1]: 47% and 22%
Population Normal (%) [1]: 95% and 97%
Population Pyknosed Nuclei (%) [1]: 8%
Population Tubulin-Different-Phenotype (%) [1]: 4% and 11%
Total Cell Count [1]: 252 and 108
Population Apoptotic (%) [2]: 70% and 100%
Population Fragmented Nuclei (%) [2]: 36% and 16%
Population Healthy Nuclei (%) [2]: 47% and 76%
Population Hoechst High Intensity Objects (%) [2]: 3% and 5%
Population Membrane Permeable-Phenotype (%) [2]: 25% and 17%
Population Mitochondria Different-Phenotype (%) [2]: 27% and 23%
Population Normal (%) [2]: 96% and 94%
Population Pyknosed Nuclei (%) [2]: 16% and 7%
Population Tubulin-Different-Phenotype (%) [2]: 25% and 13%
Total Cell Count [2]: 200 and 112
Population Apoptotic (%) [3]: 86% and 83%
Population Fragmented Nuclei (%) [3]: 17% and 18%
Population Healthy Nuclei (%) [3]: 74% and 76%
Population Hoechst High Intensity Objects (%) [3]: 3% and 4%
Population Membrane Permeable-Phenotype (%) [3]: 8% and 12%
Population Mitochondria Different-Phenotype (%) [3]: 3% and 7%
Population Mitotic Cells (%) [3]: 13% and 16%
Population Normal (%) [3]: 96% and 95%
Population Pyknosed Nuclei (%) [3]: 8% and 5%
Population Tubulin-Different-Phenotype (%) [3]: 3% and 5%
Total Cell Count [3]: 291 and 121
Population Apoptotic (%) [4]: 58% and 100%
Population Fragmented Nuclei (%) [4]: 36% and 21%
Population Healthy Nuclei (%) [4]: 43% and 70%
Population Hoechst High Intensity Objects (%) [4]: 5%
Population Membrane Permeable-Phenotype (%) [4]: 21% and 13%
Population Mitochondria Different-Phenotype (%) [4]: 22% and 19%
Population Normal (%) [4]: 94%
Population Pyknosed Nuclei (%) [4]: 19% and 8%
Population Tubulin-Different-Phenotype (%) [4]: 17% and 7%
Total Cell Count [4]: 210 and 126
Population Apoptotic (%) [5]: 84% and 76%
Population Fragmented Nuclei (%) [5]: 16% and 19%
Population Healthy Nuclei (%) [5]: 74% and 69%
Population Hoechst High Intensity Objects (%) [5]: 3%
Population Membrane Permeable-Phenotype (%) [5]: 5% and 8%
Population Mitochondria Different-Phenotype (%) [5]: 3% and 5%
Population Mitotic Cells (%) [5]: 15% and 23%
Population Normal (%) [5]: 96%
Population Pyknosed Nuclei (%) [5]: 9% and 10%
Population Tubulin-Different-Phenotype (%) [5]: 3%
Total Cell Count [5]: 425 and 166
Population Apoptotic (%) [6]: 61% and 85%
Population Fragmented Nuclei (%) [6]: 35% and 25%
Population Healthy Nuclei (%) [6]: 46% and 60%
Population Hoechst High Intensity Objects (%) [6]: 4%
Population Membrane Permeable-Phenotype (%) [6]: 20% and 12%
Population Mitochondria Different-Phenotype (%) [6]: 17% and 12%
Population Mitotic Cells (%) [6]: 38% and 14%
Population Normal (%) [6]: 95%
Population Pyknosed Nuclei (%) [6]: 17% and 14%
Population Tubulin-Different-Phenotype (%) [6]: 11% and 3%
Total Cell Count [6]: 236 and 151

CCC(=O)OCC(=O)[C@@]1(OC(=O)CC)[C@@H](C)C[C@H]2[C@@H]3CCC4=CC(=O)C=C[C@]4(C)[C@@]3(Cl)[C@@H](O)C[C@@]21C [BECLOMETHASONE DIPROPIONATE]
Population Apoptotic (%) [1]: 84% and 71%
Population Fragmented Nuclei (%) [1]: 23% and 18%
Population Healthy Nuclei (%) [1]: 64% and 75%
Population Hoechst High Intensity Objects (%) [1]: 1% and 0%
Population Membrane Permeable-Phenotype (%) [1]: 11% and 13%
Population Mitochondria Different-Phenotype (%) [1]: 4% and 8%
Population Mitotic Cells (%) [1]: 15% and 28%
Population Normal (%) [1]: 98% and 99%
Population Pyknosed Nuclei (%) [1]: 12% and 6%
Population Tubulin-Different-Phenotype (%) [1]: 6% and 4%
Total Cell Count [1]: 160 and 111
Population Apoptotic (%) [2]: 65% and 68%
Population Healthy Nuclei (%) [2]: 40% and 69%
Population Hoechst High Intensity Objects (%) [2]: 4%
Population Membrane Permeable-Phenotype (%) [2]: 67% and 48%
Population Mitochondria Different-Phenotype (%) [2]: 73% and 97%
Population Mitotic Cells (%) [2]: 34% and 31%
Population Normal (%) [2]: 95%
Population Pyknosed Nuclei (%) [2]: 17% and 18%
Population Tubulin-Different-Phenotype (%) [2]: 80% and 97%
Total Cell Count [2]: 176 and 109
Population Apoptotic (%) [3]: 78% and 87%
Population Fragmented Nuclei (%) [3]: 21% and 15%
Population Healthy Nuclei (%) [3]: 67% and 71%
Population Hoechst High Intensity Objects (%) [3]: 2% and 0%
Population Membrane Permeable-Phenotype (%) [3]: 2% and 6%
Population Mitochondria Different-Phenotype (%) [3]: 4% and 5%
Population Mitotic Cells (%) [3]: 21% and 12%
Population Normal (%) [3]: 97% and 99%
Population Pyknosed Nuclei (%) [3]: 10% and 13%
Population Tubulin-Different-Phenotype (%) [3]: 1% and 3%
Total Cell Count [3]: 217 and 123
Population Apoptotic (%) [4]: 74% and 64%
Population Fragmented Nuclei (%) [4]: 35% and 12%
Population Healthy Nuclei (%) [4]: 45% and 69%
Population Hoechst High Intensity Objects (%) [4]: 3% and 9%
Population Membrane Permeable-Phenotype (%) [4]: 40% and 43%
Population Mitochondria Different-Phenotype (%) [4]: 72% and 86%
Population Mitotic Cells (%) [4]: 25% and 35%
Population Normal (%) [4]: 96% and 90%
Population Pyknosed Nuclei (%) [4]: 18% and 17%
Population Tubulin-Different-Phenotype (%) [4]: 66% and 76%
Total Cell Count [4]: 174 and 106
Population Apoptotic (%) [5]: 91% and 85%
Population Fragmented Nuclei (%) [5]: 22% and 10%
Population Healthy Nuclei (%) [5]: 68% and 75%
Population Hoechst High Intensity Objects (%) [5]: 2%
Population Membrane Permeable-Phenotype (%) [5]: 5% and 8%
Population Mitochondria Different-Phenotype (%) [5]: 2% and 5%
Population Mitotic Cells (%) [5]: 8% and 14%
Population Normal (%) [5]: 97%
Population Pyknosed Nuclei (%) [5]: 9% and 14%
Population Tubulin-Different-Phenotype (%) [5]: 2% and 3%
Total Cell Count [5]: 268 and 152
Population Apoptotic (%) [6]: 80% and 70%
Population Fragmented Nuclei (%) [6]: 36% and 21%
Population Healthy Nuclei (%) [6]: 47% and 65%
Population Hoechst High Intensity Objects (%) [6]: 4% and 6%
Population Membrane Permeable-Phenotype (%) [6]: 20% and 16%
Population Mitochondria Different-Phenotype (%) [6]: 26% and 36%
Population Mitotic Cells (%) [6]: 20% and 29%
Population Normal (%) [6]: 95% and 93%
Population Pyknosed Nuclei (%) [6]: 15% and 13%
Population Tubulin-Different-Phenotype (%) [6]: 14% and 10%
Total Cell Count [6]: 199 and 131
